Sampled rows, rich in hits. Any-hit rate of the full collection: about 2.5%.
PAD4 FP inh = blocks human protein arginine deiminase 4. Q9UM07. recombinant PAD4, RCA probe fluorescence polarization. inhibition, % at 6.36 µM. actives 0.41% (n = 330,000). AID 485272;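 active = percent inhibition above a cutoff equal to the mean of all tested compounds plus 3 SD, cut at about 15% in these data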;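 note: 0% = PAD4 with RCA probe and DMSO and 100% = probe without PAD4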
GSTO1 inh = GSTO1 inhibition, counter-screen for RBBP9 inhibitors. P78417. recombinant GSTO1, activity-based probe fluorescence polarization. inhibition, % at 5.96 µM. actives 1.1% (n = 300,000);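 active = inhibition above the campaign mean inhibition plus 3 SD, cut at about 35% in these data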;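 note: 0% = GSTO1-1 with DMSO and 100% = wells lacking GSTO1-1 enzyme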
Target sequence (P78417 whole entry, looked up): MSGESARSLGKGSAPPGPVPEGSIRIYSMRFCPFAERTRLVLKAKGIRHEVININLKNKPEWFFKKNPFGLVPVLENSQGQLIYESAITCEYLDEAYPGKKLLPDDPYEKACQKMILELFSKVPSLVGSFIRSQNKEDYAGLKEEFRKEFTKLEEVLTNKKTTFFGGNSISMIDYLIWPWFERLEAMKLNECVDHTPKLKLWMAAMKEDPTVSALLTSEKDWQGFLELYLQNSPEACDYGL
CTSL1 counter = counter-screen for PFM18AAP inhibitors: inhibitors of F. hepatica cathepsin L1 | AID 1906 | inhibition, % at 5.96 µM | actives 0.49% (n = 300,000) | recombinant F. hepatica cathepsin L1, Z-Leu-Arg-MCA fluorescence;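 active = inhibition above the mean of all tested compounds plus 3 SD, set per screening campaign, cut at about 17% in these data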;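 note: 0% = plate median of test compound wells and 100% = 1 µM Z-Phe-Ala-diazomethylketone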
TDP2 absorb = blocks human TDP2 phosphodiesterase activity; O95551; recombinant TDP2, T5PNP hydrolysis, p-nitrophenol absorbance 415 nm; inhibition, % at 12.8 µM; actives 0.34% (n = 370,000); AID 720702;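 active = inhibition above the mean of all tested compounds plus 3 SD, set per campaign, cut at about 25% in these data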;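 note: 0% = DMSO with enzyme and 100% = buffer with substrate but no TDP2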
Target sequence (O95551 whole entry, looked up): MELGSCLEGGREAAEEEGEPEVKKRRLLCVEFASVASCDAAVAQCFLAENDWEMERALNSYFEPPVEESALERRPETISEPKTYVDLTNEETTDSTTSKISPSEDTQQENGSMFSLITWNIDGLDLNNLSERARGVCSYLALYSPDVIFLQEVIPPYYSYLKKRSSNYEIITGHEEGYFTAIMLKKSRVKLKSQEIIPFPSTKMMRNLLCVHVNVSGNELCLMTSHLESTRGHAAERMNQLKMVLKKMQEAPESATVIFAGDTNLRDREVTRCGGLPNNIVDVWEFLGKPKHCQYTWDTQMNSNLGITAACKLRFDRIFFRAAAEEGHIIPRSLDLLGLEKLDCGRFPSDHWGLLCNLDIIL
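Assay system: recombinant human TDP2 / Reagent: T5PNP substrate at 5 mM, a TopII-DNA adduct mimic / Measured by: epi absorbance from released p-nitrophenol / Evaluation: % inhibition relative to enzyme-containing and enzyme-free wells / Control set: enzyme-free and DMSO wells / Replicates: each compound tested once, singlicate / Schedule: enzyme reaction with compound for 2 h at 37 °C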
PRMT1 inh = blocks human protein arginine methyltransferase 1. actives 1.3% (n = 370,000). AID 652257. inhibition, % at 2.79 µM. recombinant PRMT1, activity-based probe fluorescence polarization;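 active = inhibition above about 21% made by adding two undisclosed values, limit read from the data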
GSTO1 confirm = confirmation of human GSTO1 inhibitors; actives 54% (n = 2,400); shares compounds with GSTO1 inh; AID 2176; inhibition, % at 5.96 µM; recombinant GSTO1, probe fluorescence polarization;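 active = inhibition above the primary screen's cutoff, its mean inhibition plus 3 SD, cut at about 35% in these data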;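 note: loss of polarization as inhibitors block binding of rhodamine sulfonate ester activity probe; 0% = GSTO1 with DMSO and 100% = wells lacking GSTO1 enzyme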
Numbers without * were called inactive.

How did O=C(N/N=C/c1ccc(F)cc1)c1cc(-c2ccco2)nc2ccccc12 do in these assays?
PAD4 FP inh: -1; GSTO1 inh: 57*; CTSL1 counter: 3; TDP2 absorb: 1; PRMT1 inh: 4; GSTO1 confirm: 22

How did CCN(CC)C(=O)Cn1c2ccccc2c2nc3n(c(=O)c21)CCS3 do in these assays?
TDP2 absorb: -8; PRMT1 inh: -1

Results for Cc1cc(O)c(Sc2ncn[nH]2)cc1NS(=O)(=O)c1ccc(Cl)cc1 ?
PAD4 FP inh: 0; TDP2 absorb: 0; PRMT1 inh: 2

Results for CN1CCCN(C(=O)C2CCCN(C(=O)c3ccc4c(c3)NC(=O)CS4)C2)CC1 (stereo unspecified) ?
TDP2 absorb: -6; PRMT1 inh: -2

Results for CCC(c1nnnn1Cc1ccco1)N(CCc1ccccc1)Cc1cc2cc(C)ccc2[nH]c1=O (stereo unspecified) ?
PAD4 FP inh: -7; GSTO1 inh: -8; CTSL1 counter: 3; TDP2 absorb: 9; PRMT1 inh: 19

How did c1nc(NCC2CCOC2)c2cc(-c3ccc4c(c3)OCO4)ccc2n1 (stereo unspecified) do in these assays?
TDP2 absorb: -1; PRMT1 inh: -3

Results for COc1cccc(C2/C(=C(\O)c3ccc4c(c3)OCCO4)C(=O)C(=O)N2c2nnc(C)s2)c1 (stereo unspecified) ?
PAD4 FP inh: -4; GSTO1 inh: 3; CTSL1 counter: 4; TDP2 absorb: 3; PRMT1 inh: -3

How did COC(=O)CCCC1=CC2=C(c3ccccc3)C(=O)C(C)(OC(=O)C3CCCC3)C(=O)C2=CN1Cc1ccc2c(c1)OCO2 (stereo unspecified) do in these assays?
PAD4 FP inh: 0; GSTO1 inh: 48*; CTSL1 counter: 3; TDP2 absorb: 14; PRMT1 inh: 2; GSTO1 confirm: 13

Results for CC(Oc1ccccc1)C(=O)N=Nc1c(O)[nH]c2ccc([N+](=O)[O-])cc12 (stereo unspecified) ?
PAD4 FP inh: -13; GSTO1 inh: 61*; CTSL1 counter: 5; TDP2 absorb: 4; PRMT1 inh: 3; GSTO1 confirm: 74*

How did O=C1N=C(N2CCOCC2)S/C1=C/c1cc2c(cc1[N+](=O)[O-])OCO2 do in these assays?
PAD4 FP inh: -12; GSTO1 inh: 64*; CTSL1 counter: 8; TDP2 absorb: -15; PRMT1 inh: 8; GSTO1 confirm: 48*

How did O=C(CC1Sc2ncnn2C1=O)Nc1ccc(Cl)cc1 (stereo unspecified) do in these assays?
PAD4 FP inh: -1; GSTO1 inh: 5; CTSL1 counter: 3; TDP2 absorb: 4; PRMT1 inh: 9

Results for CC1CCN(CCCNC(=O)c2ccc(CS(=O)(=O)Cc3ccccc3F)o2)CC1 ?
TDP2 absorb: 3; PRMT1 inh: 1

What do the screens show for `CN(C)CCN(C(=O)CCS(=O)(=O)c1ccccc1)c1nc2c(F)cccc2s1`?
PAD4 FP inh: -2; GSTO1 inh: -4; CTSL1 counter: 4; TDP2 absorb: 10; PRMT1 inh: 1

What do the screens show for `O=C(OCc1ccccc1)[C@H](Cc1ccccc1)NC(=O)[C@@H]1CC=C[C@@H]2CCN(Cc3ccc(Cl)cc3)C(=O)[C@@H]21`?
TDP2 absorb: 4; PRMT1 inh: 1

How did CC1(C)CC(=O)C=C(C#CC2CC2)C1 do in these assays?
TDP2 absorb: 2; PRMT1 inh: 2

How did O=c1ccc2cc(S(=O)(=O)N3CCOCC3)ccc2o1 do in these assays?
PAD4 FP inh: 3; GSTO1 inh: 42*; CTSL1 counter: 2; TDP2 absorb: 3; PRMT1 inh: -1; GSTO1 confirm: 1

How did CCCCNC(=O)Oc1c(Br)cc2sc(=O)oc2c1Br do in these assays?
PAD4 FP inh: -10; GSTO1 inh: 66*; CTSL1 counter: 23*; GSTO1 confirm: 19

What do the screens show for `CC(C)(C)NC(=O)NC(=O)CN1CCCCCCC1`?
PAD4 FP inh: -4; GSTO1 inh: -15; CTSL1 counter: 0; TDP2 absorb: -5; PRMT1 inh: 1

What do the screens show for `CC1(C)CC(=O)C2=C(C1)N(C1CCCCC1)C(=O)C2(O)C(F)(F)F` (stereo unspecified)?
PAD4 FP inh: 4; GSTO1 inh: 65*; CTSL1 counter: -1; TDP2 absorb: -7; PRMT1 inh: -2; GSTO1 confirm: 6

What do the screens show for `Clc1c2c(nc3ccccc13)CCC2`?
PAD4 FP inh: 4; GSTO1 inh: 71*; CTSL1 counter: 5; TDP2 absorb: 18; PRMT1 inh: -3; GSTO1 confirm: 6

What do the screens show for `Clc1ss/c(=N\c2ccccn2)c1Cl`?
PAD4 FP inh: -3; GSTO1 inh: 61*; CTSL1 counter: 6; TDP2 absorb: -1; PRMT1 inh: 4; GSTO1 confirm: 45*

Results for Cc1nnc(SCC(=O)c2cc(C)n(-c3c(C)n(C)n(-c4ccccc4)c3=O)c2C)s1 ?
PAD4 FP inh: 3; GSTO1 inh: 38*; CTSL1 counter: 5; TDP2 absorb: -3; PRMT1 inh: 1; GSTO1 confirm: 27

How did COCCN1C=C2C(=O)C(C)(OC(=O)CCC(=O)OC)C(=O)C(Br)=C2C=C1c1ccc(OC)cc1 (stereo unspecified) do in these assays?
PAD4 FP inh: -6; GSTO1 inh: 55*; CTSL1 counter: 7; GSTO1 confirm: 61*

Results for O=C(O)CCCN1C(=O)/C(=C/C=C/c2ccco2)SC1=S ?
PAD4 FP inh: -7; GSTO1 inh: 42*; CTSL1 counter: 0; TDP2 absorb: 5; PRMT1 inh: 42*; GSTO1 confirm: 37*

Results for O=C1C(Cl)=C(Nc2ccccc2)C(=O)c2ccccc21 ?
PAD4 FP inh: 2; GSTO1 inh: 102*; CTSL1 counter: 6; TDP2 absorb: -5; PRMT1 inh: 6; GSTO1 confirm: 90*

How did CC(C)CN(C(=O)CC(C)c1ccccc1)c1c(N)n(Cc2ccccc2)c(=O)[nH]c1=O (stereo unspecified) do in these assays?
PAD4 FP inh: 2; GSTO1 inh: -2; CTSL1 counter: -2; TDP2 absorb: -6; PRMT1 inh: 3

How did O=c1[nH]c(C2CCN(S(=O)(=O)c3ccccc3C(F)(F)F)CC2)nc2c1nnn2Cc1cccc(F)c1 do in these assays?
PAD4 FP inh: -1; GSTO1 inh: 47*; CTSL1 counter: -2; TDP2 absorb: 14; PRMT1 inh: -2; GSTO1 confirm: 50*

What do the screens show for `NC(=S)N/N=C/c1coc2ccc(O)cc2c1=O`?
PAD4 FP inh: 3; GSTO1 inh: 67*; CTSL1 counter: 2; TDP2 absorb: -1; PRMT1 inh: 6; GSTO1 confirm: 12

What do the screens show for `COc1ccc(NC(=O)CN(C)C(=O)c2cc3c(s2)CCC3)cc1`?
PAD4 FP inh: -4; GSTO1 inh: 59*; CTSL1 counter: 0; GSTO1 confirm: 17

How did COc1ccc2c(c1)CC/C(=C\Nc1ccc3c(c1)OCO3)C2=O do in these assays?
PAD4 FP inh: 4; GSTO1 inh: 69*; CTSL1 counter: 0; TDP2 absorb: 4; PRMT1 inh: 29*; GSTO1 confirm: 62*

What do the screens show for `Cc1ccc(-c2cc(O)cc3sc(=O)oc23)cc1C`?
PAD4 FP inh: 7; GSTO1 inh: 53*; CTSL1 counter: -3; TDP2 absorb: -16; PRMT1 inh: 8; GSTO1 confirm: 8

High-throughput results (PubChem BioAssay)
